Measurements: ChEMBL document CHEMBL5107939, “Optimization of brain-penetrant picolinamide derived leucine-rich repeat kinase 2 (LRRK2) inhibitors” (RSC Med Chem, 2021)

Experiments:
Homo sapiens = species: Homo sapiens; assay: Selectivity ratio, ratio of IC50 for inhibition of CLK2 (unknown origin) to IC50 for inhibition of recombinant human GST20 tagged truncated LRRK2 G2019S mutant
[1] = biological target: Dual specificity protein kinase CLK2 (Homo sapiens, UniProt P49760); assay: Inhibition of CLK2 (unknown origin) assessed as substrate phosphorylation using coumarin and fluorescein-labeled peptide as substrate incubated for 1 hr by Z'-LYTE kinase assay
Dual specificity protein kinase CLK2, sequence (P49760 whole entry): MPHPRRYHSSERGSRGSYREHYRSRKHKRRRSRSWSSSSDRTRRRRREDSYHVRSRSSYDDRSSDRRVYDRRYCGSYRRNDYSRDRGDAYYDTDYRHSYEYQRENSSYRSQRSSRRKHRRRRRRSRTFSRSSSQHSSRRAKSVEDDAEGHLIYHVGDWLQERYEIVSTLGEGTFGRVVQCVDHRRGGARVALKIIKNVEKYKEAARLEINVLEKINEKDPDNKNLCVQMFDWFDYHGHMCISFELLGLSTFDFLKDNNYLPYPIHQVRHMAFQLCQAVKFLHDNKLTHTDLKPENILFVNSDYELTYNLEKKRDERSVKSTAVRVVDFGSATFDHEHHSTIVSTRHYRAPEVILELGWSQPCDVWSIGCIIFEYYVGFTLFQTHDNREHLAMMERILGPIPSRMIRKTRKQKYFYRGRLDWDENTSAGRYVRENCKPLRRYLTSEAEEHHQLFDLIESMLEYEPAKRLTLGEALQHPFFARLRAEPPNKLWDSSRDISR
Summary of the method: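 CLK2 Z'-LYTE coupled-enzyme kit format, 10-point titration from DMSO; enzyme, substrate and compound reacted 1 h at ambient temperature; after development solution, read at excitation 400 nm; activity from coumarin 445 nm/fluorescein 520 nm emission ratio.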

[2] = biological target: T1, Leucine-rich repeat serine/threonine-protein kinase 2 (Homo sapiens, UniProt Q5S007, G2019S); assay: Inhibition of recombinant human GST20 tagged truncated LRRK2 G2019S mutant assessed as substrate phosphorylation preincubated for 15 mins followed by substrate addition and measured after 90 mins using fluorescein-labeled LRRK2tide as substrate in presence of ATP by TR-FRET based Lanthascreen kinase activity assay
T1 sequence (Q5S007 whole entry G2019S, the tested form may be a part): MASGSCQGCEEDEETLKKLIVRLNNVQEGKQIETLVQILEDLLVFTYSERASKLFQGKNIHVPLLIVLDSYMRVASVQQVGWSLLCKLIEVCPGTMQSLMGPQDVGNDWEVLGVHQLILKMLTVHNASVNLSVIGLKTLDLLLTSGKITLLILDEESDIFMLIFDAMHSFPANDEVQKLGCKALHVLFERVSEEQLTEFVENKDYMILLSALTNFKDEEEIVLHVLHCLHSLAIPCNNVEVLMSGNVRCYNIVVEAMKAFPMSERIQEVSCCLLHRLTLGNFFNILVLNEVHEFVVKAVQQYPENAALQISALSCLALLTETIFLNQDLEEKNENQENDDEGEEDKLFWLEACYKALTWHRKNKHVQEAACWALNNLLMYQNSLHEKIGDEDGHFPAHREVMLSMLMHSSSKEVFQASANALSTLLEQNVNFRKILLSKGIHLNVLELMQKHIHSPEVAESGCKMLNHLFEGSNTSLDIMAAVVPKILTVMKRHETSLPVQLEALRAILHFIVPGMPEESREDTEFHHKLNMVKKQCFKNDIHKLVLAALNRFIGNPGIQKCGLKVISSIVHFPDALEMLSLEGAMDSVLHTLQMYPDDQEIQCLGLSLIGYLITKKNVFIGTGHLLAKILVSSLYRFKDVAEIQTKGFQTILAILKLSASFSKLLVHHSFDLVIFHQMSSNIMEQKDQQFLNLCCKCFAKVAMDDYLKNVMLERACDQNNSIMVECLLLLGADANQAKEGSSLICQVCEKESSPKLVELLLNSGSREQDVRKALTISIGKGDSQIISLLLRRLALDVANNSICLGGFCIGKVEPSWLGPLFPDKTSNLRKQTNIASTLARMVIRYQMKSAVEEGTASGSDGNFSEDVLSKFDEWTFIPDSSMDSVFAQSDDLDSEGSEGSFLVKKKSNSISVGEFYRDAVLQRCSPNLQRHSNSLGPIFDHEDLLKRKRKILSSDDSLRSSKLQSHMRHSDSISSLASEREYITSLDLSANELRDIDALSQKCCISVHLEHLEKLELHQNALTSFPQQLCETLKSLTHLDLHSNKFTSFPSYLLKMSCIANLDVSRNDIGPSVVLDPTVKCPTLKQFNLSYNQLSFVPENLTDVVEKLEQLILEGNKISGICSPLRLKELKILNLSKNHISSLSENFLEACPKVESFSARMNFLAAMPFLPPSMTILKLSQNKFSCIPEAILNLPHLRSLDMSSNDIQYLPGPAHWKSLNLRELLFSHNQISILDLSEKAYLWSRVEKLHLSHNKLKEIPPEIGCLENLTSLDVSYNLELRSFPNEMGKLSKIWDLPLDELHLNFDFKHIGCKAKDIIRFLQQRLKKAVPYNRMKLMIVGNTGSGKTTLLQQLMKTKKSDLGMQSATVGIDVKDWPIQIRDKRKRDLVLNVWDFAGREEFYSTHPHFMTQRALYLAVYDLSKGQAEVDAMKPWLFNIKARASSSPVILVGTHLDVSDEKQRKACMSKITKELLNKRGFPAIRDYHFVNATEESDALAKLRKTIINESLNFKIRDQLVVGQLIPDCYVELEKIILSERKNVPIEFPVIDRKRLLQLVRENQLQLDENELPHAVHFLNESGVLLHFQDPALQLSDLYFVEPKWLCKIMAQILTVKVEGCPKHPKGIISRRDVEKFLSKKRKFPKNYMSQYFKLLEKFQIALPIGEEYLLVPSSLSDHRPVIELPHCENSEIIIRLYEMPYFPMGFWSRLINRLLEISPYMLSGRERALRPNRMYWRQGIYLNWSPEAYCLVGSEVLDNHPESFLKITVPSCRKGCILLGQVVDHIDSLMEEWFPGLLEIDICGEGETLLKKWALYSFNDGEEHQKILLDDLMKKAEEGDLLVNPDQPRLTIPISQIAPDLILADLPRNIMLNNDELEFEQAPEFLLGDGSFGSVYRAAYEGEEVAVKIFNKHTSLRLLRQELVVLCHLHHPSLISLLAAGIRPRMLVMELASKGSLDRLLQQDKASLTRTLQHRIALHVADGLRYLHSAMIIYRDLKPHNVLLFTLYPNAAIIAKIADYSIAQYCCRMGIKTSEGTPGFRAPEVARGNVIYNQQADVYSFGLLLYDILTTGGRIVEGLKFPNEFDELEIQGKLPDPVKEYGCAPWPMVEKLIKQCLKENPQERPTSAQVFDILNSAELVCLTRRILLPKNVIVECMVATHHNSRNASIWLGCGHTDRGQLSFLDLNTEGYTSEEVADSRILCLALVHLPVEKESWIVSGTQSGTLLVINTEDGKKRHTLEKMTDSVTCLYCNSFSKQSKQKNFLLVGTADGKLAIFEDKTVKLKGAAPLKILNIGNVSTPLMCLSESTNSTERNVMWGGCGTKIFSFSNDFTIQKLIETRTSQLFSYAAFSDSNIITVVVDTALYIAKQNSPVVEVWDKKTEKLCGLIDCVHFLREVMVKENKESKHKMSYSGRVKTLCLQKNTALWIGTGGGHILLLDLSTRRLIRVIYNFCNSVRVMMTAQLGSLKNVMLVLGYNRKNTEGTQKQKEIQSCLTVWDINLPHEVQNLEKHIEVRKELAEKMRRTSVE
Summary of the method: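 Enzyme 1.25 nM in 50 mM Tris pH 8.5, 10 mM MgCl2, 0.01% Brij-35, 1 mM EGTA, 2 mM DTT, 0.05 mM orthovanadate. Compound (top 9.99 µM in DMSO, ten-point serial dilution) preincubated 15 min at RT. […] Stopped with EDTA plus 2 nM Tb anti-pERM, 1 h RT. 520/495 nm ratio read. IC50 from 4-parameter logistic fit, mean of several runs.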

[3] = biological target: T1, Leucine-rich repeat serine/threonine-protein kinase 2; assay: Inhibition of human LRRK2 G2019S mutant expressed in human SH-SY5Y cells assessed as inhibition of tetracycline induced LRRK2 phosphorylation at Ser935 residue incubated for 90 mins by MSD assay; format: cell-based
Summary of the method: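 SH-SY5Y neuroblastoma cells carrying LRRK2 G2019S, grown in DMEM/F-12 with GlutaMax, 10% Tet-free FBS, nonessential amino acids and pen-strep at 37 °C, 5% CO2. Expression induced with Tet (2 µg/ml) 48-72 h before treatment. Compound exposure 90 min. Lysates captured on anti-LRRK2-coated MSD plates, probed for pSer935 or total LRRK2 with Sulfo-Tag read-out. IC50 from standard 4P fit of % inhibition.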

P-gp (rat Mdr1a) [4] = assay: Substrate activity at P-gp (unknown origin) expressed in LLC-PK1 cells transfected with rat Mdr1a assessed as apparent permeability at 1 uM incubated for 3 hrs by LC-MSMS analysis; format: ADME, cell-based, Sus scrofa; conditions: pig
P-gp (rat Mdr1a) [5] = assay: Substrate activity at P-gp (unknown origin) expressed in LLC-PK1 cells transfected with rat Mdr1a assessed as efflux ratio of apparent permeability across basolateral to apical side to apparent permeability across apical to basolateral side at 1 uM incubated for 3 hrs by LC-MSMS analysis; format: ADME, cell-based, Sus scrofa; conditions: pig
[6] = MRT in po dosed Beagle dog and measured upto 24 hrs by LC-MS/MS analysis; format: ADME, organism-based, Canis lupus familiaris; conditions: in vivo
[7] = Intrinsic clearance in po dosed Beagle dog and measured upto 24 hrs by LC-MS/MS analysis; format: ADME, organism-based, Canis lupus familiaris; conditions: in vivo
[8] = Brain to plasma permeability coefficient, Kp in CD rat plasma assessed as unbound fraction at 3 to 100 mg/kg, po and measured after 2 hrs by LC/MS/MS analysis; format: ADME, organism-based; conditions: in vivo, dose 3-100 mg/kg
[9] = Plasma clearance in po dosed Beagle dog and measured upto 24 hrs by LC-MS/MS analysis; format: ADME, organism-based, Canis lupus familiaris
[10] = Intrinsic clearance in po dosed CD rat measured after 120 mins by LC-MS/MS analysis; format: ADME, organism-based; conditions: in vivo, 2 h
[11] = Plasma clearance in po dosed CD rat measured after 120 mins by LC-MS/MS analysis; format: ADME, organism-based
[12] = MRT in po dosed CD rat measured after 120 mins by LC-MS/MS analysis; format: ADME, organism-based; conditions: in vivo
[13] = Mutagenicity in Salmonella typhimurium TA1535 at 30 to 5000 ug in presence of S9 metabolic activation system for 48 hrs by ames test; format: toxicity, Salmonella enterica subsp. enterica serovar Typhimurium; conditions: in vitro, dose 30-5000 µg
Summary of the method: (§1)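 Plate incorporation Ames test with S9 from phenobarbital/beta-naphthoflavone-induced male Wistar Han rat liver; 30, 100, 300, 1000, 3000, 5000 µg/plate; triplicate minimal glucose agar plates with trace histidine; 48 h at 37 °C; positive if 2-fold revertant increase over vehicle with dose relation.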

[14] = Mutagenicity in Salmonella typhimurium TA98 at 30 to 5000 ug in presence of S9 metabolic activation system for 48 hrs by ames test; format: toxicity, Salmonella enterica subsp. enterica serovar Typhimurium; conditions: dose 30-5000 µg; summary of the method: as §1
[15] = Mutagenicity in Salmonella typhimurium TA100 at 30 to 5000 ug in presence of S9 metabolic activation system for 48 hrs by ames test; format: toxicity, Salmonella enterica subsp. enterica serovar Typhimurium; conditions: dose 30-5000 µg; summary of the method: as §1
[16] = In vivo inhibition of LRRK2 in CD rat assessed as reduction in serine 935 phosphorylated LRRK2 in striatum at 10 mg/kg, po and measured after 2 hrs by MSD immunoassay; format: functional
Summary of the method: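 Male CD rats (125-150 g) dosed orally with compound suspended in 10% Tween 80 (5 mL/kg) or vehicle, euthanized by CO2 2 h later; striatum dissected, frozen on dry ice; pSer935 LRRK2 measured by MSD immunoassay as pSer935/total LRRK2 ratio, mean ± S.E.M.; one-way ANOVA with Dunnett's post hoc test.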

[17] = biological target: Sodium channel protein type 5 subunit alpha (Homo sapiens, UniProt Q14524); assay: Inhibition of human NaV1.5 expressed in HEK293 by PatchXpress automated patch clamp assay; format: cell-based
Sodium channel protein type 5 subunit alpha, sequence (Q14524 whole entry): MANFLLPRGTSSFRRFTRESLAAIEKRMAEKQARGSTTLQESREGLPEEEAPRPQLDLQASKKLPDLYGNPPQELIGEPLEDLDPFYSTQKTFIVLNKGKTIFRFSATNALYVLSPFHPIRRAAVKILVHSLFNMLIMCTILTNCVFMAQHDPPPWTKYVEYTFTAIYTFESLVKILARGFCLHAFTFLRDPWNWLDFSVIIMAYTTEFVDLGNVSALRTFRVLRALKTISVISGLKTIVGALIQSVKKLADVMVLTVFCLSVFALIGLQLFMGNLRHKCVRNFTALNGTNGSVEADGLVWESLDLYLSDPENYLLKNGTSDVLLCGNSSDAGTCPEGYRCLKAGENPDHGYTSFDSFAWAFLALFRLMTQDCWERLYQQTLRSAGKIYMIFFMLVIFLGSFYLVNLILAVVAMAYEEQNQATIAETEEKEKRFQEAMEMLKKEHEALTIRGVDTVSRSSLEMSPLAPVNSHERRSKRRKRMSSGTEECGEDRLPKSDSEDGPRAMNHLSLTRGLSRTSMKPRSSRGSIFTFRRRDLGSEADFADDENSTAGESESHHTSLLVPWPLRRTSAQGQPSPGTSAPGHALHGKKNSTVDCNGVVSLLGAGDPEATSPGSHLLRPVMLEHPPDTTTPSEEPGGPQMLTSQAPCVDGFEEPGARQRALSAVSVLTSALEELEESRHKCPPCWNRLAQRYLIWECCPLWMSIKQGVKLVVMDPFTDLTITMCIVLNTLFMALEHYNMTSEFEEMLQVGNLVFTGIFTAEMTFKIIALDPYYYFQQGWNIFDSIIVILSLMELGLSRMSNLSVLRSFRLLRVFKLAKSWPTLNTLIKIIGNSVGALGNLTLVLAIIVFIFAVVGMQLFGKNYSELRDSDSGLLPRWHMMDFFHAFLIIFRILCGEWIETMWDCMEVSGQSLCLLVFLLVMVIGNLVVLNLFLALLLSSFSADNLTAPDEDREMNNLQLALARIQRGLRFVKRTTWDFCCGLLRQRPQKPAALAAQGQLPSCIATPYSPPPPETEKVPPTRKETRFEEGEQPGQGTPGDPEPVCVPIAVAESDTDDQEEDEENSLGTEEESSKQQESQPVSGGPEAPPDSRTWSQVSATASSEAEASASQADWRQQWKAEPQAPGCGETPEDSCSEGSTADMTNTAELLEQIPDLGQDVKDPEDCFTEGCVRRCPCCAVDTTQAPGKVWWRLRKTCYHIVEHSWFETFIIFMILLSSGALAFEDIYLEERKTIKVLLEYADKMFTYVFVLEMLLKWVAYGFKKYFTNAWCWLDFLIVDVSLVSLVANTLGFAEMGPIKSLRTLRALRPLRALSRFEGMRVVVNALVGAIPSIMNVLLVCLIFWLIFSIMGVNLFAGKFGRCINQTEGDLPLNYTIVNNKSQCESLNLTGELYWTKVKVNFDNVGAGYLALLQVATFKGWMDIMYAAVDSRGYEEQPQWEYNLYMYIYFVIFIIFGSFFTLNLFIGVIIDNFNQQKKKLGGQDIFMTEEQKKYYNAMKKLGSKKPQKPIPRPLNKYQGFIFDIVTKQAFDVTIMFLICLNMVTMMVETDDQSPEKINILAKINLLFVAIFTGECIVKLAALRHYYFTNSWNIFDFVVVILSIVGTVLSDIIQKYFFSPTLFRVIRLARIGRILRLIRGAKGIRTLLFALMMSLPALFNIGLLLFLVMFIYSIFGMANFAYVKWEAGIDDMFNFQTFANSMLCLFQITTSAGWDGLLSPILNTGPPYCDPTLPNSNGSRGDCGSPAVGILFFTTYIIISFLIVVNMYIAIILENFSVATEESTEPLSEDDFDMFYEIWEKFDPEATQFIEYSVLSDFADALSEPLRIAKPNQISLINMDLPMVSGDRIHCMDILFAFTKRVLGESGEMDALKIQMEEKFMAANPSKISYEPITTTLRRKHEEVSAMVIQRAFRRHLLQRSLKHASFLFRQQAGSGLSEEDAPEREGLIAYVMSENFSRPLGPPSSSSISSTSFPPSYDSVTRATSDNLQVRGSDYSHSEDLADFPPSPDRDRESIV

| SMILES | Ratio IC50 (Homo sapiens) | IC50 [1] | IC50 [2] | IC50 [3] | also measured |
| --- | --- | --- | --- | --- | --- |
| C[C@@H]1CN(c2cc(NC(=O)c3cccc(-c4cnn(C)c4)n3)c(C(F)(F)F)cn2)C[C@H](C)O1 | 5 | 21 nM | 4 nM | 1.5 nM |  |
| Cn1cc(-c2nccc(C(=O)Nc3cnn(C4CCC4)c3)n2)cn1 | 505 | 17200 nM |  | 953 nM |  |
| Cn1cc(-c2cccc(C(=O)Nc3cc(N4CC[C@@H](C(C)(C)O)C4)cnc3C(F)(F)F)n2)cn1 | 4 | 62 nM | 17 nM | 21 nM | Papp at 3 h, 1 µM (P-gp (rat Mdr1a) [4]): 29 ×10⁻⁶ cm/s; efflux ratio at 3 h, 1 µM (P-gp (rat Mdr1a) [5]): 0.94; MRT [6]: 9.4 h; CL [7]: 1029 mL/min/kg; Kp [8]: 0.4; CL/F [9]: 4.8 mL/min/kg; CL [10]: 271 mL/min/kg; CL/F [11]: 6.7 mL/min/kg; MRT [12]: 4.9 h |
| CC(C)(O)[C@@H]1CCN(c2cnc(C(F)(F)F)c(N)c2)C1 |  |  |  |  | Activity [13]: Non-Toxic; Activity [14]: Non-Toxic; Activity [15]: Non-Toxic |
| C[C@@H]1CN(c2cc(-c3n[nH]c4ccc(OC5(C)CC5)cc34)ncn2)C[C@H](C)O1 [MLi-2] |  |  |  |  | inhibition in vivo at 10 mg/kg [16]: 72% |
| Cn1cc(-c2nc(C(=O)Nc3cnn(C4CCC4)c3)cs2)cn1 | 8.5 | 119 nM |  | 271 nM |  |
| Cc1nc(NC(=O)c2cccc(-c3cnn(C)c3)n2)cc(N2CC[C@@H](C(C)(C)O)C2)n1 |  | 255 nM | 4 nM | 42 nM |  |
| C[C@@H]1[C@H](O)CCN1c1cc(NC(=O)c2cccc(-c3cnn(C)c3)n2)c(C(F)(F)F)cn1 |  | 86 nM | 5 nM | 3 nM |  |
| COC1CN(c2cc(NC(=O)c3cccc(-c4cnn(C)c4)n3)c(C(F)(F)F)cn2)C1 | 2.4 | 67 nM | 28 nM | 2.8 nM |  |
| CC(C)(O)[C@@H]1CCN(c2cc(N)c(C(F)(F)F)cn2)C1 |  |  |  |  | Activity [13]: Toxic; Activity [14]: Toxic; Activity [15]: Toxic |
| CC(C)(O)[C@@H]1CCN(c2cnc(C(F)(F)F)c(NC(=O)c3cccc(-c4cnn(CC5CC5)c4)n3)c2)C1 | 3 | 23 nM | 8.6 nM | 0.4 nM | CL [10]: 78464 mL/min/kg; CL/F [11]: 38 mL/min/kg; MRT [12]: 2.9 h |
| C[C@H]1CN(c2cc(NC(=O)c3cccc(-c4cnn(C)c4)n3)c(C(F)(F)F)cn2)CCN1C1COC1 | 5 | 8 nM | 1.5 nM |  | CL [10]: 4081 mL/min/kg; CL/F [11]: 2.7 mL/min/kg; MRT [12]: 2.2 h |
| CC(C)(O)[C@@H]1CCN(c2cnc(C(F)(F)F)c(NC(=O)c3cccc(-c4cnn(CC(F)(F)F)c4)n3)c2)C1 | 42 | 442 nM | 10 nM | 0.7 nM | IC50 [17]: 30000 nM; CL [10]: 2780 mL/min/kg; CL/F [11]: 42 mL/min/kg; MRT [12]: 1.7 h |
| Cn1cc(-c2cccc(C(=O)Nc3cnn(C4CCC4)c3)n2)cn1 | 112 | 5960 nM | 53 nM | 905 nM |  |
| Cn1cc(-c2cccc(C(=O)Nc3cnn(C4CCC4)c3)c2F)cn1 | 10 | 716 nM | 70 nM | 1650 nM |  |
| Cc1nc(N)cc(N2CC[C@@H](C(C)(C)O)C2)n1 |  |  |  |  | Activity [13]: Non-Toxic; Activity [14]: Non-Toxic; Activity [15]: Non-Toxic |
| Cc1cnc(N2C[C@@H](C)O[C@@H](C)C2)cc1NC(=O)c1cccc(-c2cnn(C)c2)n1 | 14 | 124 nM | 9 nM | 24 nM |  |
| Cn1cc(-c2cccc(C(=O)Nc3cc(N4CC5(C(C)(C)O)CC4C5)ncc3C(F)(F)F)n2)cn1 |  | 9.6 nM | 9 nM | 2 nM |  |
| CC(C)(O)[C@@H]1CCN(c2cnc(C(F)(F)F)c(NC(=O)c3cccc(-c4cnn(CC5(C(F)(F)F)CC5)c4)n3)c2)C1 | 59 | 470 nM | 8 nM | 0.3 nM | CL/F [11]: 87 mL/min/kg; MRT [12]: 1.2 h |
| Cn1cc(-c2cccc(C(=O)Nc3cc(N4CC(O)C4)ncc3C(F)(F)F)n2)cn1 | 13 | 64 nM | 4.8 nM | 7.5 nM |  |
| CC(C)(O)[C@@H]1CCN(c2cnc(C(F)(F)F)c(NC(=O)c3cccc(-c4cnn(C5CCC5)c4)n3)c2)C1 | 5 | 91 nM | 19 nM | 1.3 nM | CL/F [11]: 31.4 mL/min/kg; MRT [12]: 2.1 h |
| C[C@@H]1[C@@H](O)CN1c1cc(NC(=O)c2cccc(-c3cnn(C)c3)n2)c(C(F)(F)F)cn1 |  | 12 nM | 2 nM | 2 nM |  |
| CCn1cc(-c2cccc(C(=O)Nc3cc(N4CC[C@@H](C(C)(C)O)C4)cnc3C(F)(F)F)n2)cn1 |  | 30 nM | 40 nM | 7 nM |  |
